Sampled rows, rich in hits. Any-hit rate of the full collection: about 1.4%.
PvdQ inh = blocks Pseudomonas aeruginosa PvdQ acylase activity. actives 0.063% (n = 340,000). inhibition, % at 10 µM. purified PvdQ acylase, fluorescence plate reader; in the data active means inhibition above about 30%, passing the limit was not always enough; inconclusive means no clear call, values can overlap the other calls;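 further: 0% = vehicle neutral wells and 100% = reference inhibitor wells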
CAL PDZ FP-1 = inhibitors of human CAL PDZ peptide binding; Q9HD26; purified CAL PDZ, TMR-peptide fluorescence polarization, 1 h; inhibition, % at 24.9 µM; actives 0.92% (n = 300,000);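 active means mean inhibition of at least 30% with at least half of replicates also reaching 30%; inconclusive means no clear call, values can overlap the other calls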;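 further: 0% = DMSO neutral control and 100% = excess unlabeled competitor peptide PRC23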
Glyco luc inh = blocks N-linked glycosylation in D54 reporter cells. D54 ERlucT glycosylation luciferase reporter, 24 h; percent of 100 nM tunicamycin response. reporter increase, % at 12.5 µM. actives 0.23% (n = 360,000);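 active means mean luciferase reporter signal, scaled so untreated is 0 and the glycosylation-blocking control 100, at or above a set limit in every replicate; inconclusive means mean reaches the limit but not every replicate does; inactive means mean below the limit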;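 further: luciferase carries N-glycosylation sites so blocking glycosylation raises the light; 0% = median of neutral control wells and 100% = median of 100 nM tunicamycin wells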
CAL PDZ FP-2 = human CAL PDZ-peptide interaction inhibition; Q9HD26; purified CAL PDZ, TMR-peptide fluorescence polarization, 1 h; inhibition, % at 20 µM; actives 0.02% (n = 330,000); AID 504414;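 active means highest replicate inhibition of at least 40%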;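 further: plate controls were DMSO neutral control wells for no effect and unlabeled competitor peptide control wells for full effect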
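System: tagged CAL PDZ domain. Schedule: 1 h room-temperature incubation prior to read. Signal: fluorescence polarization (mP). Measure: percent inhibition from loss of millipolarization.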
Vif inh = HIV Vif inhibition | actives 0.35% (n = 340,000) | AID 602346 | inhibition, % at 7.49 µM | HEK293T cells, Vif self-association by quenched fluorescence, imaging, 24 h; in the data active means inhibition above about 50%, passing the limit was not always enough; inconclusive means no clear call, values can overlap the other calls; inactive means below about 31%
CDK5 p35 inh = blocks human CDK5/p35 kinase activity; actives 0.01% (n = 330,000); inhibition, % at 10 µM; AID 488839; Recombinant CDK5/p35, ADP-Glo luminescence, 60 min; Q00535+Q15078;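 active means highest replicate inhibition of at least 50% and at least 75% of replicates reaching 50%; inconclusive means only one of the two criteria met; inactive means both criteria failed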;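 further: plate controls were DMSO neutral control for no effect and GW8510 at 10 µM for full effect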
Target sequence (Q00535 whole entry, looked up): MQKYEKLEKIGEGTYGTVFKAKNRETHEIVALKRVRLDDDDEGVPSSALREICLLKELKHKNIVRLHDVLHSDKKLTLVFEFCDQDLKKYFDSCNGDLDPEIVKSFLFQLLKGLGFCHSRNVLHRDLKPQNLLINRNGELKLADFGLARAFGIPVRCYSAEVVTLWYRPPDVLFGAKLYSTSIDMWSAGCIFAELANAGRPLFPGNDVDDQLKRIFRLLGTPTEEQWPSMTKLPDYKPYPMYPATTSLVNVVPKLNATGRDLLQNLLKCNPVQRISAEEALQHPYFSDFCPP
Target sequence (Q15078 whole entry, looked up): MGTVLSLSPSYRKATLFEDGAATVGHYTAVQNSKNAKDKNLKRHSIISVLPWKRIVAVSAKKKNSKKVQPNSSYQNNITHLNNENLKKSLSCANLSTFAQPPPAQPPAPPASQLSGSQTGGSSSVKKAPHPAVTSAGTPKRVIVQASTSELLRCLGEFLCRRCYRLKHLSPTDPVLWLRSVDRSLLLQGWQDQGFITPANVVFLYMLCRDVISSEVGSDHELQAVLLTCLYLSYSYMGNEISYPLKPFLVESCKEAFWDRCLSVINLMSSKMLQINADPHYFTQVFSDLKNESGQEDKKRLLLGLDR
Numbers without * were called inactive; ? = inconclusive; . = no result given.

SMILES	PvdQ inh	CAL PDZ FP-1	Glyco luc inh	CAL PDZ FP-2	Vif inh	CDK5 p35 inh
COC(=O)/C(C#N)=C/c1ccc(-c2ccc(S(N)(=O)=O)cc2)o1	-16.1	35.8*	4.0	-2.3	-4.2	3.1
CC(=O)c1ccc(OCc2cc(C(=O)NCCc3ccc(Cl)cc3)no2)cc1	-15.2	67.8*	-1.3	1.6	-6.7	0.6
CC(=O)Nc1nc(C)c(-c2csc(Nc3ccc(O)cc3)n2)s1	5.7	.	-14.3	2.6	60.8*	3.0
CCN(CC)c1ncnc2c1ncn2[C@H]1CN(Cc2ccc(-c3ccccc3)cc2)C[C@@H](CO)O1	.	.	-2.2	.	-18.3	.
CCN(CC)CCCNC(=O)CNC(=O)c1nn(-c2ccc(OC)cc2OC)c(=O)c2ccccc12	.	.	-1.1	.	.	.
CCC(C)(C)NC(=O)CN(Cc1ccco1)C(=O)CCC(=O)Nc1nccs1	-12.9	64.3*	4.2	0.1	0.6	1.0
O=C(Nc1cccc(S(=O)(=O)N2CCCCC2)c1)c1ccccn1	13.0	-8.6	1.9	-1.4	-4.3	0.4
CSc1ccc(CN2C(=O)C(C)ON=C2c2ccccc2F)cc1 (stereo unspecified)	.	.	-1.5	.	-2.1	.
Cc1ccc(N(CC(=O)NC2CCCCC2)C(=O)Cn2nnc(-c3ccc(C)o3)n2)cc1	-12.5	-8.5	1.8	16.6	10.3	-0.6
COc1ccc(-c2cc(-c3cccs3)c(C#N)c(SCC(=O)NCc3ccco3)n2)cc1	-11.2	3.9	-1.6	.	51.5*	0.4
CCC1(c2ccccc2)NC(=O)N(CC(=O)Nc2ccc(Cl)c(S(=O)(=O)N3CCCCC3)c2)C1=O (stereo unspecified)	-7.0	-4.9	-1.1	-1.9	-19.2	0.1
NC(=O)CNC(=O)c1cccc(Cl)c1	-13.2	-5.2	-0.9	-0.6	1.3	-0.4
N#CC(=Cc1ccccn1)c1nc(-c2ccc(Cl)cc2)cs1	.	.	41.5*	.	102.7*	.
CCOc1ccc(OCCNC(=O)c2cc(C3CC3)nc3c2cnn3C(C)C)cc1	0.8	0.8	1.4	-2.2	-3.4	-0.4
CCOC(=O)c1ccc(-n2c(C)nc3c(cnn3-c3ccccc3Cl)c2=O)cc1	-10.7	77.9*	-0.3	0.5	0.0	-2.0
COCCNC(=O)C1(C)CCCN(C(=O)COc2ccccc2)C1 (stereo unspecified)	.	.	1.3	.	-3.4	.
O=S(=O)(c1ccccc1)N(F)S(=O)(=O)c1ccccc1	0.5	2.1	1.1	-0.5	58.9*	-0.3
CC(=O)c1cccc(OCc2cc(C(=O)N3CC4C[C@@H]5CC3C[C@H](C4)C5)no2)c1	-9.4	-2.3	0.6	-2.2	-7.5	.
O=C(OC1C2CCC1C1CN(CCc3ccccc3)CC12)c1ccccc1 (stereo unspecified)	-18.7	40.6*	-2.5	-3.2	-2.4	0.7
CCCCN(C(=O)c1c(CC)noc1C)c1c(N)n(CC(C)C)c(=O)[nH]c1=O	-10.3	1.8	2.8	-0.4	2.4	-2.0
O=C(NCCCn1ccnc1)c1nn2c(C(F)(F)F)cc(-c3ccccc3)nc2c1Cl	51.1*	-1.1	3.2	-2.0	-14.7	0.1
COc1cc(/C=C2\SC(=S)N(CC(=O)O)C2=O)ccc1OC(=O)c1ccco1	-8.2	-4.0	-3.7	-1.1	0.9	0.2
CC(C(=O)N1CCCC1)N(C)CC(=O)Nc1cccc(F)c1 (stereo unspecified)	-7.2	2.0	1.3	0.2	-2.8	1.1
CCC(C)NC(=O)Cn1c(=O)n(-c2ccccc2)c(=O)c2ccc(C(=O)NCc3ccco3)cc21 (stereo unspecified)	-9.2	-4.6	1.7	.	60.7*	-1.6
COCCCNC(=O)CN1C(=O)/C(=C\c2ccc(C)cc2)Sc2ccccc21	11.5	-3.4	-0.7	-2.8	-17.3	-1.1
SMILES	PvdQ inh	CAL PDZ FP-1	Glyco luc inh	CAL PDZ FP-2	Vif inh	CDK5 p35 inh
O=C(CN(Cc1ccco1)C(=O)Cn1nnc(-c2ccc(F)cc2)n1)NC1CCCC1	-10.5	-0.6	-1.3	-0.3	.	-2.4
O=C(NNC(=O)c1ccc[nH]1)Nc1cc(Cl)cc(Cl)c1	.	.	1.1	.	55.3*	.
Cc1cc(C(=O)NCC2COc3ccccc3O2)c2ccccc2n1 (stereo unspecified)	-20.4	62.3*	1.8	-1.6	0.0	-4.3
CN(C)S(=O)(=O)c1ccc(N2CCCC2)c(C(=O)NCC(=O)Nc2ccc(F)c(F)c2)c1	-9.7	-2.2	-1.8	-0.8	6.4	1.2
COC(=O)CCC(=O)N1CCOCCOCCN(C(=O)CCC(=O)OC)CCOCCOCC1	-6.9	-1.9	0.8	-0.4	1.4	0.9
CCN1C(=O)[C@@H]2[C@@H](c3ccc(-c4ccc(Cl)c(Cl)c4)cc3)N3CCC[C@@]3(C(=O)OC)[C@@H]2C1=O	10.5	-2.9	-1.3	-1.0	-0.6	0.2
CC1(C)CC2(CCCN(CC(O)(c3ccccc3)c3ccccc3)C2)CCO1 (stereo unspecified)	-11.1	86.3*	-5.4	-0.4	0.4	-3.3
COc1ccc(CC(=O)Nc2ccc(-c3noc(-c4ccc(Cl)cc4)n3)cc2)cc1	-12.3	.	1.2	-1.1	?	0.8
COc1ccc(OCC(=O)Nc2ccc(S(=O)(=O)Nc3cc(C)on3)cc2)cc1	-6.5	-1.7	-0.2	-2.0	1.3	-0.8
O=C(Nc1ccc(Oc2c(F)c(F)c(F)c(F)c2F)cc1)OC1CCN2Cc3ccccc3N=C12 (stereo unspecified)	-8.1	.	29.4*	-0.9	-9.1	-0.2
COCCN(C(=O)Cc1cccs1)C(C(=O)NCc1ccc(OC)cc1)c1ccc(C)cc1 (stereo unspecified)	-4.7	-4.0	-1.5	-2.8	111.6*	-0.8
O=C(CNC(=O)c1cccc(Cl)c1)NCCCSc1ccccc1	-12.1	-7.5	-0.2	-2.7	-2.0	-1.6
COc1ccc(CC(=O)Nc2ccc(S(=O)(=O)Nc3cc(C)on3)cc2)cc1	-12.1	48.9*	2.2	-1.2	7.3	0.1
Cc1cc(OCC(=O)NC2CC(C)(C)NC(C)(C)C2)c2c(C)c(C)c(=O)oc2c1	2.2	-5.8	8.7	-0.4	4.7	1.7
CCN1C[C@@H]2[C@@H]3C(=O)N(C)C(=O)[C@@H]3[C@](C)(C1=O)N2C(=O)c1ccc(Cl)c(Cl)c1	-7.4	-0.7	0.6	-0.9	-2.9	-1.2
COc1cccc(/C=N/NC(=O)c2cc3c(OC)c(OC)ccc3[nH]2)c1OC	-10.0	3.2	19.9	2.1	2.8	-2.4
Cc1ccc2cccc(OCc3cccc([N+](=O)[O-])c3)c2n1	-18.1	61.2*	-1.7	.	-4.5	0.7
COc1ccc(-c2ncc(CN3CCN(CCC(C)C)C(CCO)C3)cn2)cc1 (stereo unspecified)	-12.6	93.3*	-3.6	-1.7	-0.5	-2.3
COc1ccc(OCCOc2ccc(/C=C3\C(=N)N4N=C(C)SC4=NC3=O)cc2)cc1	-8.5	.	1.2	-0.4	2.6	-13.5
COc1ccc(CC(=O)O/N=C(\N)Cc2ccc(OC)cc2)cc1	-21.5	-2.0	2.3	-3.3	8.7	0.2
COc1ccccc1N(CC(=O)Nc1cc(S(=O)(=O)N(C)C)ccc1C)S(=O)(=O)c1cccs1	-18.1	67.9*	-1.6	6.6	3.7	-1.2

High-throughput results (PubChem)
